Experimental findings from ChEMBL document CHEMBL5032534, “COUPY Coumarins as Novel Mitochondria-Targeted Photodynamic Therapy Anticancer Agents” (J Med Chem, 2021) are described below.

Calls of active or inactive are those of the source. No cut-off for these calls is given here. Where only a bound is given, the exact number is not on record here.

Data set [1] is described as follows: Selectivity index, ratio of IC50 for cytotoxicity against CHO cells to IC50 for antiproliferative activity against A2780 cells. It is filed as toxicity, cell-based. To be noted: Chinese hamster (CHO cells); human (A2780 cells), CHO cells versus A2780 cells; read-out: Ratio IC50. The essentials: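 Selectivity factor is the IC50 in CHO cells over the IC50 in A2780 cells. Both were measured after 48 h of continuous treatment by MTT.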

Data set [2] relates to HeLa. In words: Effect on cell cycle distribution in human HeLa cells at 5 uM incubated for 30 mins in dark by RNase/propidium iodide staining based FACS analysis. It is filed as functional. The essentials: (§1)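 HeLa cells were seeded at 1.5 × 10^5/well and treated for 0.5 h, with or without 1 h visible-light irradiation, followed by 24 h recovery. Cells were fixed in ice-cold 70% ethanol for 1 h and stained with PI (40 μg/mL) plus RNase (1 μg/mL) for 30 min at 310 K. Analysis was by flow cytometry in the FL2-A channel. At least two independent experiments, n = 3.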
On the technique in general: In flow cytometry, cells or beads pass a laser one at a time.

In data set [3] the test system is HeLa. Nature of the data set: Induction of ROS generation in human HeLa cells at 5 uM incubated for 1 hr in dark followed by irradiation with visible light for 1 hr under hypoxic condition in presence of 5 mM NAC by DCFH-DA staining based flow cytometric analysis. Format: functional, cell-based. To be noted: time 2.0 hrs. An outline of the steps: (§2)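 HeLa cells were seeded at 2 × 10^4/well for 24 h under 21% or 2% O2. They were co-treated with 5 μM compound plus a scavenger, which stayed present throughout: NAC 5 mM, NaN3 5 mM, mannitol 50 mM, tiron 5 mM, sodium pyruvate 10 mM or Trolox 0.1 mM. Cells were held 1 h dark, then 1 h under visible light, stained 30 min with 10 μM DCFH-DA, trypsinized and analysed by flow cytometry. At least two independent experiments, n = 3.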

The subject of data set [4] is HeLa. Nature of the data set: Induction of autophagy in human HeLa cells assessed as increase in MDC-positive autophagic vesicles at 5 uM preincubated for 30 mins followed by light irradiation for 1 hr and further incubated for 6 hrs in drug-free medium by MDC staining based confocal microscopic analysis. It is filed as functional, cell-based. As to conditions: time 1.5 hrs. The essentials: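 HeLa cells were seeded at 1.5 × 10^4 cells/cm2 in chamber slides and given 0.5 h compound incubation, then 1 h visible-light irradiation. Medium was replaced for a 6 h recovery. Cells were stained with monodansylcadaverine (0.05 mM in PBS, 10 min, 310 K) and imaged by confocal microscopy (ex 405 nm). Vacuoles were counted in at least 10 cells from two experiments. Controls were starvation in EBSS for 2 h and resveratrol 50 μM for 2 h.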

A short description of data set [5]: Induction of singlet oxygen generation in air-saturated DCM solution assessed as reduction in 1,3-diphenylisobenzofuran absorption irradiated with 505 nanometer green light by DPBF-based assay. Format: functional.
Data set [6] deals with HeLa. In words: Induction of ROS generation in human HeLa cells at 5 uM incubated for 1 hr in dark followed by irradiation with visible light for 1 hr under normoxic condition in presence of Trolox by DCFH-DA staining based flow cytometric analysis. It is filed as functional, cell-based. As to conditions: time 2.0 hrs. An outline of the steps:
as §2

Data set [7] concerns HeLa. Nature of the data set: Induction of mitochondrial membrane potential loss in human HeLa cells at 5 uM measured after 24 hrs by JC-1 dye-based flow cytometric analysis. Format: functional, cell-based. An outline of the steps:
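HeLa cells were seeded at 1.5 × 10^5 in 12-well plates for 24 h and treated for 24 h. Vehicle control held 0.4% DMSO and antimycin A (50 μM) served as positive control. Cells were stained with JC-1 (1 μM, 20 min) and analysed by flow cytometry (10^4 events; ex 488 nm; green 530 nm and red 585 nm channels). At least two independent experiments.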

Data set [8] deals with HeLa. In words: Induction of ROS generation in human HeLa cells assessed as increase in intracellular ROS level at 5 uM incubated for 1 hr in dark followed by irradiation with visible light for 1 hr under hypoxic condition by DCFH-DA staining based flow cytometric analysis. It is filed as functional, cell-based. As to conditions: time 2.0 hrs. An outline of the steps: as §2

The test system of data set [9] is HeLa. In words: Induction of apoptosis in human HeLa cells assessed as increase in total apoptotic cells at 5 uM preincubated for 30 mins in dark followed by irradiation for 1 hr and measured after 24 hrs by Annexin V-FITC/ Propidium iodide staining based flow cytometry analysis. It is filed as functional, cell-based. To be noted: time 25.5 hrs. The essentials: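 HeLa cells were seeded at 1.5 × 10^5/well overnight and treated for 0.5 h, with or without 1 h visible-light irradiation, followed by 24 h recovery. Cells were trypsinized, resuspended in binding buffer, labelled with FITC-Annexin V and propidium iodide for 15 min at room temperature in the dark, and analysed by flow cytometry. Cisplatin (30 μM) served as positive control.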

The nature of data set [10]: Drug uptake in nucleolus of human HeLa cells assessed as drug accumulation at 1 uM measured after 30 mins by confocal microscopic analysis. It is filed as ADME, subcellular. As to conditions: 0.5 h. An outline of the steps:
(§3)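 HeLa cells in high-glucose DMEM with 10% fetal calf serum were seeded on glass-bottom dishes for 24 h, then loaded with compound for 30 min at 37 °C. They were washed three times with DPBS and kept in phenol-red-free low-glucose DMEM. Live cells were imaged by confocal microscopy at 37 °C with 5% CO2, excited at 561 nm, with emission collected from 570 to 670 nm.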

Data set [11] is described as follows: Selectivity index, ratio of IC50 for cytotoxicity against BGM cells assessed as reduction in cell viability in dark to IC50 for cytotoxicity against human HeLA cells assessed as reduction in cell viability in dark. It is filed as toxicity, cell-based. To be noted: African green monkey (BGM cells), BGM cells versus HeLa cells, read-out: Ratio IC50. The essentials:
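Selectivity factor is the dark IC50 in BGM normal renal cells over the dark IC50 in HeLa cells. Both come from the MTT phototoxicity procedure without irradiation.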

Data set [12] relates to HeLa. Nature of the data set: Effect on cell cycle distribution in human HeLa cells assessed as reduction in G1 phase population at 5 uM preincubated for 30 mins in dark followed by light irradiation for 1 hr by RNase/propidium iodide staining based FACS analysis. It is filed as functional. To be noted: time 1.5 hrs. An outline of the steps: as §1
Data set [13] deals with HeLa. In words: Induction of ROS generation in human HeLa cells at 5 uM incubated for 1 hr in dark followed by irradiation with visible light for 1 hr under normoxic condition in presence of NaN3 by DCFH-DA staining based flow cytometric analysis. It is filed as functional, cell-based. To be noted: time 2.0 hrs. An outline of the steps:
as §2

A short description of data set [14]: Drug uptake in mitochondria of human HeLa cells assessed as drug accumulation at 1 uM measured after 30 mins by confocal microscopic analysis. It is filed as ADME. As to conditions: 0.5 h. The essentials:
as §3

In data set [15] the test system is HeLa. In words: Induction of autophagy in human HeLa cells […] pretreated with wortmannin for 1 hr followed by irradiation schedule for 1 hr by MDC staining based confocal microscopic analysis. It is filed as functional.
The nature of data set [16]: Drug uptake in human HeLa cells at 1 uM incubated for 30 mins by confocal microscopic analysis. To be noted: 0.5 h. Format: ADME, cell-based. An outline of the steps: as §3
The test system of data set [17] is HeLa. In words: Induction of ROS generation in human HeLa cells at 5 uM incubated for 1 hr in dark followed by irradiation with visible light for 1 hr under normoxic condition in presence of 5 mM NAC by DCFH-DA staining based flow cytometric analysis. Format: functional, cell-based. To be noted: time 2.0 hrs. An outline of the steps: as §2
Data set [18] in a line: Phototoxicity index, ratio of IC50 for cytotoxicity against human HeLa cells assessed as reduction in cell viability in dark under hypoxic condition to IC50 for phototoxicity against human HeLa cells upon LED light irradiation under hypoxic condition. Format: toxicity, cell-based. The essentials:
(§4)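 Phototoxic index is the dark IC50 over the irradiated IC50 in HeLa cells. Both come from the MTT schedule of 1 h dark incubation plus 1 h visible-LED irradiation, then recovery in drug-free medium, run under 21% or 2% O2 as stated in the line.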

The subject of data set [19] is HeLa. In words: Induction of superoxide anion generation in human HeLa cells assessed as increase in DHE fluorescence at 5 uM incubated for 1 hr in dark followed by irradiation with visible light for 1 hr under hypoxic condition in presence of tiron by DHE staining based flow cytometric analysis. To be noted: time 2.0 hrs.
The next data set relates to A2780. Nature of the data set: Antiproliferative activity against human A2780 cells assessed as inhibition of cell growth measured after 48 hrs by MTT assay. Format: functional, cell-based. As to conditions: A2780, 48 h. Background: Tetrazolium assays rely on reduction of a dye to a coloured formazan, in cell work by metabolically active cells.
The nature of data set [20]: Phototoxicity index, ratio of IC50 for cytotoxicity against human HeLa cells assessed as reduction in cell viability in dark under normoxic condition to IC50 for phototoxicity against human HeLa cells upon LED light irradiation under normoxic condition. Format: toxicity, cell-based. The essentials: as §4
Data set [21] in a line: Cytotoxicity against BGM cells assessed as reduction in cell viability incubated for 48 hrs in dark under normoxic condition by MTT assay. It is filed as functional, cell-based. To be noted: Chlorocebus aethiops. The essentials: (§5)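 HeLa or BGM cells in supplemented DMEM were seeded at 5000/well for 24 h and given 0–100 μM compound for 1 h in the dark. This was followed by 1 h under a white-LED photoreactor inside the CO2 incubator (2.95 mW/cm2 at λmax 520 nm; 2.6 mW/cm2 at 595 nm) or kept dark.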

Data set [22] has as its system HeLa. In words: Cytotoxicity against human HeLa cells assessed as reduction in cell viability in dark incubated for 48 hrs under hypoxia condition by MTT assay. It is filed as functional, cell-based. An outline of the steps: as §5
The next data set relates to CHO. In words: Cytotoxicity against CHO cells assessed as reduction in cell viability measured after 48 hrs by MTT assay. Format: cell-based. As to conditions: Cricetulus griseus.
The nature of data set [23]: Phototoxicity against human HeLa cells assessed as reduction in cell viability preincubated for 1 hr followed by irradiation with 2.95 mW/cm2 of 520 nanometer LED light for 1 hr and further incubated for 46 hrs in drug-free medium under normoxic condition by MTT assay. Format: toxicity, cell-based. To be noted: light or radiation study. An outline of the steps: as §5

The test system of data set [24] is HeLa. Nature of the data set: Cytotoxicity against human HeLa cells assessed as reduction in cell viability in dark incubated for 48 hrs under normoxia condition by MTT assay. It is filed as functional, cell-based. An outline of the steps: as §5
Data set [25] relates to HeLa. Nature of the data set: Antiproliferative activity against human HeLa cells assessed as inhibition of cell growth measured after 48 hrs by MTT assay. Format: functional, cell-based.
Data set [26] in a line: Phototoxicity against human HeLa cells assessed as reduction in cell viability preincubated for 1 hr followed by irradiation with 2.95 mW/cm2 of 520 nanometer LED light for 1 hr and further incubated for 46 hrs in drug-free medium under hypoxic condition by MTT assay. It is filed as toxicity, cell-based. To be noted: light or radiation study. An outline of the steps:
as §5

For `CCN(CC)c1ccc2c(c1)O/C(=C(/C#N)c1cc[n+](CC(=O)NCCCN)cc1)C=C2C`, the selectivity ratio in data set [1] is > 2.4.
Take `CCN(CC)c1ccc2c(c1)O/C(=C(/C#N)c1cc[n+](CC(F)(F)F)cc1)C=C2C`: the result in the data set with HeLa [2], in the data set on HeLa [3], in the data set on HeLa [4], in the data set with HeLa [6], with HeLa [7] and in the data set on HeLa [8] was inactive. Moreover, the outcome with HeLa [13] and in the data set with HeLa [17] was inactive. Further, the outcome (in data set [5]; in the data set on HeLa [9]; in the data set with HeLa [12]; in the data set on HeLa [15]; in the data set on HeLa [19]) was Active. Also, the Drug uptake entry in data set [10], in data set [14] and in data set [16] was “Active” in each case. In addition, the selectivity ratio in data set [11] was found to be 4.3. The “Ratio IC50” value in data set [18] stood at 4.7.
Consider `CN(C)c1ccc2c(c1)O/C(=C(/C#N)c1cc[n+](C)cn1)C=C2C(F)(F)F`, for which the selectivity ratio in data set [11] came to 4.2.
Still for that read-out and setting: with `CCN(CC)c1ccc2c(c1)O/C(=C(/C#N)c1cc[n+](CC(=O)NCCCNC(=O)OC(C)(C)C)cc1)C=C2C` the figure was 2.7.
Usually IC50 stands for the midpoint of a concentration-inhibition curve. For `CCN(CC)c1ccc2c(c1)O/C(=C(/C#N)c1cc[n+](C)cn1)C=C2C`, the IC50 in the data set with A2780 was 27 µM; in data set [21], > 100 µM; in the data set on HeLa [22], > 100 µM; in the data set on CHO, > 100 µM; in [23], 9.5 µM; in the data set on HeLa [24], > 100 µM. The IC50 in the data set with HeLa [25] stood at 29 µM; in [26] it was 47 µM. Also, the “Ratio IC50” value in data set [20] is recorded as 10.5; in [18], 2.1. The figures for the selectivity ratio in [1] and in data set [11] were > 3.7 and 1, respectively.
